Results pooled from the literature.
Protocols differ between the studies behind these lines.
Effect on: cell growth or viability

OCc1ccc(-c2nn(Cc3ccccn3)c3cccnc23)o1  inhibition (RBE; ATP luminescence; 46 µM; 72 h): 76%
NCC(=O)Nc1ccccc1/N=c1\cc(-c2ccc3c(c2)OCO3)oc2c([N+](=O)[O-])cccc12  inhibition (MDA-MB-468; CCK-8; 1 µM): 5.28%
O=C(NCCCN1CCCCC1)c1ccc(-c2nc3ccc4[nH]ncc4c3c3c2CCCC3)cc1  GI50 (MV4-11; resazurin; 72 h): 2400 nM
O=C(CCCCCCSc1ccc2ccccc2c1)NO  viability (HBL1; ATP luminescence; 0.5 µM; 5 days): 113%
CN(C)CCN(C)C(=O)c1ccc(-c2nc3ccc4[nH]ncc4c3c3c2CCCCC3)cn1  GI50 (MV4-11; resazurin; 72 h): 581 nM
CCN(Cc1ccccc1C)c1ccc(CO)c(Cl)c1  inhibition (RBE; ATP luminescence; 46 µM; 72 h): 87%
O=C(Nc1cccc(Br)c1)c1cccc(S(=O)(=O)N2CCCCCC2)c1  viability (HBL1; ATP luminescence; 1 µM; 5 days): 101%
OCC1CCC(c2nn(Cc3ccccc3)c3ccccc23)O1 (centres unmarked)  inhibition (RBE; ATP luminescence; 46 µM; 72 h): 13%
COc1ccc2/c(=N/c3ccccc3NC(=O)[C@H](C)N)cc(-c3ccc4c(c3)OCCO4)oc2c1  inhibition (MDA-MB-468; CCK-8; 1 µM): 13.4%
Cc1n[nH]c2ccc3nc(-c4ccc(C(=O)NCCN(C)C)cc4)c4c(c3c12)CCCC4  GI50 (MV4-11; resazurin; 72 h): 8 nM
NCC(=O)Nc1ccccc1/N=c1\cc(-c2ccc3c(c2)OCCO3)oc2ccccc12  inhibition (MDA-MB-468; CCK-8; 1 µM): 4.61%
Cc1ccccc1Cn1nc(-c2ccc(CO)o2)c2ccccc21  inhibition (RBE; ATP luminescence; 46 µM; 72 h): 61%
C[C@H](N)C(=O)Nc1ccccc1/N=c1\cc(-c2ccc3c(c2)OCCO3)oc2cc(F)ccc12  inhibition (MDA-MB-468; CCK-8; 1 µM): 12.8%
CN(C)CCNC(=O)c1ccc(-c2nc3ccc4[nH]ncc4c3c3c2CCCCC3)cn1  GI50 (MV4-11; resazurin; 72 h): 146 nM
Nc1nc2ccc(-c3c/c(=N\c4ccccc4NC(=O)CCN4CCOCC4)c4ccccc4o3)cc2o1  inhibition (MDA-MB-468; CCK-8; 1 µM): 0.34%
OCc1ccc(N2CCc3ccccc3C2)cc1Cl  inhibition (RBE; ATP luminescence; 46 µM; 72 h): 84%
CN(C)CCN(C)C(=O)c1ccc(-c2nc3ccc4[nH]ncc4c3c3c2CC(F)(F)CC3)cc1  GI50 (MV4-11; resazurin; 72 h): 748 nM
CN(Cc1ccc(F)cc1)c1ccc(CO)c(Cl)c1  inhibition (RBE; ATP luminescence; 46 µM; 72 h): 89%
NCCC(=O)Nc1ccccc1/N=c1\cc(-c2ccc3nc(N)oc3c2)oc2ccc(O)cc12  inhibition (MDA-MB-468; CCK-8; 1 µM): 40.2%
CN(C)CCNC(=O)c1ccc(-c2nc3ccc4[nH]ncc4c3c3c2CCCCC3)c(F)c1  GI50 (MV4-11; resazurin; 72 h): 11 nM
